The source of these data is ChEMBL document CHEMBL3232890, “Novel structural hybrids of pyrazolobenzothiazines with benzimidazoles as cholinesterase inhibitors” (Eur J Med Chem, 2014).

The target in assay [1] is Cholinesterase (Equus caballus, UniProt P81908). Put plainly: Inhibition of BuChE in equine serum using butyrylthiocholine chloride as substrate preincubated with enzyme for 10 mins prior to substrate challenge for 15 mins by Ellman's method.
A short description of assay [2]: Inhibition of electric eel AChE type VI-S using acetylthiocholine iodide as substrate preincubated with enzyme for 10 mins prior to substrate challenge for 15 mins by Ellman's method. Details: species or system Electrophorus electricus. Put shortly: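 Enzyme was EeAChE at 0.5 U/mg or equine BuChE at 3.4 U/mg, diluted in Tris-HCl with 0.1% BSA. Eight to ten serial dilutions were preincubated for 10 min at 25 °C, then incubated for 15 min at 25 °C, and read at 405 nm in triplicate. IC50 came from linear regression.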
On the technique in general: In Ellman's method for cholinesterases, released thiocholine reacts with DTNB.

Assay [3] concerns the target Cholinesterase (Equus caballus) (UniProt P81908). The assay can be described thus: Inhibition of BuChE in equine serum using butyrylthiocholine chloride as substrate at 500 uM preincubated with enzyme for 10 mins prior to substrate challenge for 15 mins by Ellman's method. Put shortly:
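The compound was added from DMSO (1% final) at 0.5 mM final. Enzyme and compound were preincubated for 10 min at 25 °C, then incubated for 15 min at 25 °C, and absorbance was read at 405 nm. Blanks lacked enzyme or substrate.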

Structures can show the parent of a compound that is named as a salt.

Sequence of Cholinesterase (P81908 whole entry): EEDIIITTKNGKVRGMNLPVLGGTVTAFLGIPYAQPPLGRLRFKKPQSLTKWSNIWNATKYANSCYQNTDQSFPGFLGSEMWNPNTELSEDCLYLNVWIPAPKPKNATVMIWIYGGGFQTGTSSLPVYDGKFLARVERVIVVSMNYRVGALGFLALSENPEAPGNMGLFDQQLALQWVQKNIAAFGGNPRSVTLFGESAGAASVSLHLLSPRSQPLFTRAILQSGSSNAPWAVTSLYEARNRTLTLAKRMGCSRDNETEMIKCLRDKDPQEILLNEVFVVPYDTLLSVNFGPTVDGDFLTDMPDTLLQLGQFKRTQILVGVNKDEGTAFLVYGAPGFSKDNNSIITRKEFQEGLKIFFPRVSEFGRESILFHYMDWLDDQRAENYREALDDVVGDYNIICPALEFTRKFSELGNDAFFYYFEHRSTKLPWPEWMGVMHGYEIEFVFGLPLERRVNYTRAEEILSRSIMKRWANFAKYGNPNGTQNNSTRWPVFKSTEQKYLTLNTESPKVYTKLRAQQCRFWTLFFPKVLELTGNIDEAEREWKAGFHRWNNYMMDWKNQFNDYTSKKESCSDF
Sequence of Cholinesterase (Equus caballus) (P81908 whole entry): as above

The IC50 is the concentration that gives 50% inhibition. With `Cc1cc2nc(-c3ccc(-n4nc5c(c4C)N(C)S(=O)(=O)c4ccccc4-5)cc3)[nH]c2cc1C`, the IC50 in assay [1] amounted to 273 nM; in assay [2], 41 nM.

The inhibition is the drop in the measured response relative to a control, in per cent. A lower inhibition goes with a response near the control. `Cc1c2c(nn1-c1ccc(-c3nc4cncnc4[nH]3)cc1)-c1ccccc1S(=O)(=O)N2C`: the inhibition in assay [3] was determined as 35.5%. This compound returned an IC50 in assay [2] of 1950 nM. For `CN1c2c(nn(-c3ccc(-c4nc5cc([N+](=O)[O-])ccc5[nH]4)cc3)c2-c2ccccc2)-c2ccccc2S1(=O)=O`, in that order: 30.7% and 7940 nM. For the compound `COc1ccc2[nH]c(-c3ccc(-n4nc5c(c4C)N(C)S(=O)(=O)c4ccccc4-5)cc3)nc2c1`, the 50% inhibitory concentration (IC50) in assay [1] turned out to be 6920 nM; in assay [2], 1140 nM. In assay [2], `COc1cc2c(cc1OC)C(=O)C(CC1CCN(Cc3ccccc3)CC1)C2` (configuration not stated) [DONEPEZIL HYDROCHLORIDE] gave an IC50 of 32 nM. Compound `Cc1cc2nc(-c3ccc(-n4nc5c(c4-c4ccccc4)N(C)S(=O)(=O)c4ccccc4-5)cc3)[nH]c2cc1C` returned an inhibition in assay [3] of 34.1%. The same compound returned a 50% inhibitory concentration (IC50) in assay [2] of 3820 nM.

As for `CCOC(=O)c1ccc2[nH]c(-c3ccc(-n4nc5c(c4-c4ccccc4)N(C)S(=O)(=O)c4ccccc4-5)cc3)nc2c1`, the values for the concentration for half-maximal inhibition (IC50) in assay [1] and in assay [2] were 180 nM and 13 nM, respectively. Consider `Cc1c2c(nn1-c1ccc(-c3nc4cc([N+](=O)[O-])ccc4[nH]3)cc1)-c1ccccc1S(=O)(=O)N2C`, for which the inhibition in assay [3] is 38.5%. The same compound came in with an IC50 in assay [2] of 492 nM. Consider `CN1c2c(nn(-c3ccc(-c4nc5cc(Br)ccc5[nH]4)cc3)c2-c2ccccc2)-c2ccccc2S1(=O)=O`, for which the IC50 in assay [1] came to 3230 nM; in assay [2], 6900 nM. Take `Cc1c2c(nn1-c1ccc(-c3nc4ccccc4o3)cc1)-c1ccccc1S(=O)(=O)N2C`: the IC50 in assay [1] came to 17 nM; in assay [2] it was 6920 nM. In turn, `Cc1ccc2[nH]c(-c3ccc(-n4nc5c(c4-c4ccccc4)N(C)S(=O)(=O)c4ccccc4-5)cc3)nc2c1` registered an inhibition in assay [3] of 31.8%. Moreover, 122 nM corresponded to half-maximal inhibition in assay [2] (IC50). `Cc1c2c(nn1-c1ccc(-c3nc4ccccc4[nH]3)cc1)-c1ccccc1S(=O)(=O)N2C`: the concentration for half-maximal inhibition (IC50) in assay [1] was determined as 43 nM; in assay [2], 2910 nM. Regarding `Cc1c2c(nn1-c1ccc(-c3nc4cc(C(=O)O)ccc4[nH]3)cc1)-c1ccccc1S(=O)(=O)N2C`, the IC50 stood at 26 nM in assay [1] and 1130 nM in assay [2]. Compound `COc1ccc2[nH]c(-c3ccc(-n4nc5c(c4-c4ccccc4)N(C)S(=O)(=O)c4ccccc4-5)cc3)nc2c1` returned an inhibition in assay [3] of 37.3%. In assay [2], the IC50 was 7130 nM.

As for `CN1c2c(nn(-c3ccc(-c4nc5cc(C(=O)O)ccc5[nH]4)cc3)c2-c2ccccc2)-c2ccccc2S1(=O)=O`, the IC50 in assay [1] came to 4620 nM; in assay [2], 6110 nM. In the case of `CN1c2c(nn(-c3ccc(-c4nc5ccccc5[nH]4)cc3)c2-c2ccccc2)-c2ccccc2S1(=O)=O`, the results for the half-inhibitory concentration (IC50) in assay [1] and in assay [2] were 43 nM and 11 nM, respectively. With `CCOC(=O)c1ccc2[nH]c(-c3ccc(-n4nc5c(c4C)N(C)S(=O)(=O)c4ccccc4-5)cc3)nc2c1`, the inhibition in assay [3] stood at 29.5%. In assay [2], the IC50 was determined as 993 nM.

Take `Cc1c2c(nn1-c1ccc(-c3nc4cc(Br)ccc4[nH]3)cc1)-c1ccccc1S(=O)(=O)N2C`: the IC50 in assay [1] was determined as 49 nM; in assay [2], 541 nM. In turn, `CN1c2c(nn(-c3ccc(-c4nc5ccccc5o4)cc3)c2-c2ccccc2)-c2ccccc2S1(=O)=O` returned an inhibition in assay [3] of 36.5%. In addition, the midpoint of inhibition in assay [2], the IC50, lay at 54 nM. For `Cc1c2c(nn1-c1ccc(-c3nc4cc(Cl)ccc4[nH]3)cc1)-c1ccccc1S(=O)(=O)N2C`, in that order: 38.7% and 1020 nM. For `Cc1ccc2[nH]c(-c3ccc(-n4nc5c(c4C)N(C)S(=O)(=O)c4ccccc4-5)cc3)nc2c1`, the half-inhibitory concentration (IC50) was found to be 41 nM in assay [1] and 7530 nM in assay [2]. The corresponding values for `CN1c2c(nn(-c3ccc(-c4nc5cncnc5[nH]4)cc3)c2-c2ccccc2)-c2ccccc2S1(=O)=O` are 1330 nM and 5220 nM. The corresponding values for `CN1c2c(nn(-c3ccc(-c4nc5cc(Cl)ccc5[nH]4)cc3)c2-c2ccccc2)-c2ccccc2S1(=O)=O` are 9940 nM and 3020 nM. For `CN(C)C(=O)Oc1cccc([N+](C)(C)C)c1` [NEOSTIGMINE], in that order: 49600 nM and 22200 nM.
